Screening data (PubChem BioAssay)
MsrA inhibitor – inhibitors of bovine MsrA | purified bovine MsrA, absorbance read-out | inhibition, % at 15.5 µM | actives 0.75% (n = 360,000); in the data active = inhibition above about 4.5%;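 also: 0% = vehicle wells with enzyme and 100% = reference inhibitor wells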
Tb MetRS inh – Trypanosoma brucei MetRS inhibition | purified T. brucei MetRS, ATP depletion, Kinase-Glo luminescence | inhibition, % at 11.9 µM | actives 0.4% (n = 360,000);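 active = inhibition above a per-plate cutoff of the control wells' mean inhibition plus 3 SD, cut at about 5.5% in these data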;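 also: 0% = DMSO wells median and 100% = median of wells with control inhibitor compound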
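Material: parasite MetRS enzyme / Replication: singlicate, one well per compound / Signal: luminescence of leftover ATP / Schedule: 2 h aminoacylation at 25 °C after 15 min preincubation / Medium: HEPES-MgCl2-KCl buffer plus DTT, spermine, BSA, pyrophosphatase / Doses: 11.9 µM single point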
AI-2 QS mod – modulators of Vibrio harveyi AI-2 quorum sensing system; activity change, % at 7.5 µM; Vibrio harveyi JMH597 AI-2 luminescence/OD600 ratio, 9 h; stronger effect = lower value; strain lacks LuxN and CqsS sensors; 0 = neutral-control median; actives 0.4% (n = 300,000); in the data active = activity change below about -75%, passing the limit was not always enough;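 also: luminescence divided by OD600 gain over 9 h not by final OD600 alone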
HTR2A ag – mouse HTR2A agonism via beta-arrestin recruitment | P35363 | actives 0.66% (n = 360,000) | activation, % at 7.6 µM | CHO-K1 mHTR2A beta-arrestin complementation, luminescence; percent of 30 µM serotonin response;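 active = activation above a run cutoff, the mean activation of all tested compounds plus 3 SD, cut at about 14% in these data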;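 also: 0% = plate median of compound wells and 100% = 30 µM serotonin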
Target sequence (P35363 whole entry, looked up): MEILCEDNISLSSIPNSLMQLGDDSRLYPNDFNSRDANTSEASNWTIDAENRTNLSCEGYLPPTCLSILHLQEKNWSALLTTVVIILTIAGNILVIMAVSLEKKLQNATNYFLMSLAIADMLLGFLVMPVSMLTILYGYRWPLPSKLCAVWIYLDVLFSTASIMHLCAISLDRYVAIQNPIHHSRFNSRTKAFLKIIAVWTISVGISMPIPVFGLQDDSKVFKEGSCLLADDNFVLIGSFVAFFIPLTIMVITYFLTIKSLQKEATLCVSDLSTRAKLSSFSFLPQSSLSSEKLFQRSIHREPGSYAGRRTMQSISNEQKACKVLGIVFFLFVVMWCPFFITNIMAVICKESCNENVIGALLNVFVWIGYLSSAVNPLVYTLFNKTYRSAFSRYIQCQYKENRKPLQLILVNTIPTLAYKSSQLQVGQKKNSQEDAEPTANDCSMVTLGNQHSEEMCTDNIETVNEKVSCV
bovine MsrA act – activators of bovine methionine sulfoxide reductase A; purified bovine MsrA, absorbance read-out; activation, % at 10.6 µM; actives 0.3% (n = 360,000); in the data active = activation above about 7.5%;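 also: 0% = vehicle and 100% = reference activator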
AHR activator – activates the human aryl hydrocarbon receptor. AHR-responsive luciferase reporter cells, luminescence. activation, % at 5 µM. actives 2.5% (n = 320,000). AID 2796; in the data active = activation above about 47%;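 also: 0% = vehicle wells and 100% = reference agonist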
* marks the source's active call; other numbers are inactive results; . = not tested or not shown. The list is not random: actives were taken first. Their share in the collection is about 4.4%.

SMILES	MsrA inhibitor	Tb MetRS inh	AI-2 QS mod	HTR2A ag	bovine MsrA act	AHR activator
COc1cc(CC(=O)N(C)CC(=O)Nc2ccc(Cl)c(C(F)(F)F)c2)cc(OC)c1OC	0	1	9	-4	0	6
COc1cc(C2C3=C(CCCC3=O)Nc3[nH]n(-c4ccccc4)c(=O)c32)ccc1OC(C)=O (centres undefined)	4.6*	-1	14	-3	-4	-1
CCc1ccc(/C=C2/SC(=S)N(CC(=O)Nc3nc4ccccc4s3)C2=O)cc1	0	0	23	2	13*	10
Cc1cccc(Nc2nc3c(s2)CCCC3)c1	1	-1	1	4	-7	10
CN(C)/C=N/c1c(C#N)cnn1-c1ncnc2sc(-c3ccccc3)cc12	1	0	15	4	1	58*
Cc1ccc(Cn2cc(CN3CC(N4CCN(CCN(C)C)CC4)CS3(=O)=O)nn2)cc1 (centres undefined)	-1	0	.	3	-1	.
COc1ccc(C)cc1N(C(=O)c1snc(C(N)=O)c1N)C(C(=O)NC1CCCC1)c1ccc(F)cc1 (centres undefined)	0	0	28	6	-2	2
CC(=O)N(c1cccc(C(F)(F)F)c1)c1nc(/C=C/C(=O)O)cs1	1	0	28	3	-2	73*
CCOCCn1c2ccccc2c2nc3ccccc3nc21	4.7*	-1	7	5	-2	38
CCCCOc1ccc(CNn2c(C)nc3ccccc3c2=O)cc1	0	0	4	1	-2	1
Cc1cc(NC(=O)/C=C/c2cccc(F)c2)n(-c2nc3ccccc3[nH]2)n1	-1	-1	31	2	-3	74*
N/C(Cc1ccc(Cl)cc1)=N\OC(=O)c1ccccc1	2	1	-90*	0	0	-2
CC(=O)Nc1ccc(Nc2nc(C)c([N+](=O)[O-])c(Nc3ccccc3)n2)cc1	3	0	7	0	-1	24
CCCCN1CC(COCc2ccccc2)Oc2cc(Br)ccc2S1(=O)=O (centres undefined)	0	-1	.	0	-5	.
COc1ccc(CCn2c(C)nc3c(c(=O)c4ccccc4n3C)c2=O)cc1	1	1	4	-2	-2	29
O=c1c(O)c(-c2ccc3c(c2)OCO3)oc2ccccc12	2	-1	6	4	-13	69*
COc1cc(C#Cc2c(-c3cncn3C)n(C)c3ccc(Br)cc23)cc(OC)c1	0	0	.	0	-1	27
c1ccc2[nH]c(CSc3ncnc4c3oc3ccccc34)nc2c1	1	1	-10	12	-2	53*
COc1ccc(/C=N/Nc2nc3ccccc3[nH]2)c(OC)c1OC	1	2	11	-7	0	51*
Cc1cc(C)n2nc(-c3ccccc3)cc2n1	2	-2	-2	0	-13	24
O=C(c1cccn2c(=O)c3ccccc3nc12)N1CCN(c2ccccn2)CC1	2	0	8	-3	-4	2
CC(C)NC(=O)C1(C)CCN1C(=O)c1cccc(Cl)c1 (centres undefined)	0	0	.	-5	-1	.
COC(=O)C1=C(C)N(Cc2ccccc2C(F)(F)F)C(=NCc2cccc(C(F)(F)F)c2)NC1c1cccc(Cl)c1 (centres undefined)	-2	.	.	.	.	.
Cc1cc(C(=O)N/N=C\c2cc(C(C)(C)C)ccc2O)n[nH]1	.	0	19	13	-3	53*
COc1ccc(CC(=O)Nc2ccc3c(c2)OC2(CCCC2)O3)c(OC)c1	-2	0	.	-1	-2	.
SMILES	MsrA inhibitor	Tb MetRS inh	AI-2 QS mod	HTR2A ag	bovine MsrA act	AHR activator
Cc1ccsc1/C=N\Nc1cn[nH]c(=O)c1Cl	4	0	-3	-4	-6	1
CCOc1ccccc1Nc1nc(-c2sc(NC(=O)c3ccccc3)nc2C)cs1	.	.	11	.	.	72*
C=CCn1c(SCC(=O)NC2CCCC2)nc2c([nH]c3ccccc32)c1=O	-1	0	3	-3	-4	63*
Cc1nn(Cc2ccccc2)c(C)c1/C=N/NC(=O)c1cccnc1	2	0	14	2	-5	71*
COc1ccc(N2CCN(CCCn3ccc(NC(=O)OCc4ccccc4)nc3=O)CC2)cc1	0	0	.	-7	0	.
Cc1ccc(C#N)c(SCc2cc3c(cc2Cl)OCO3)n1	0	-1	5	-2	-6	51*
